By MIC is commonly meant the lowest concentration that inhibits growth of the organism.

What all share (format): functional
Assay [1] deals with Staphylococcus aureus. Put plainly: Antibacterial activity against Staphylococcus aureus ATCC 33591 assessed as reduction in bacterial growth by Mueller-Hinton broth based assay. A digest of the protocol: (§1)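 Broth MIC by standard procedure in Mueller-Hinton broth, for both B. subtilis 168 and S. aureus ATCC 33591.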
The subject of assay [2] is Mycolicibacterium smegmatis. Nature of the assay: Antimycobacterial activity against Mycobacterium smegmatis MC2 155 assessed as inhibition of bacterial growth measured after 2 days by resazurin dye based analysis. The settings on record: MC2 155, 48 h, time 2 day. In a few lines:
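Strains grown in 7H9 broth with 0.2% glycerol, 10% OADC and 0.05% Tween-80. Inoculum was about 5 × 10^5 CFU/mL, checked by plating on 7H10/OADC agar to be 3–8 × 10^5. Read at 2 days for M. smegmatis and 7 days for M. tuberculosis H37Ra, M. bovis and M. avium. Resazurin 30 μg/mL was then added for one further day. Values are averages of at least two experiments.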
For orientation: Alamar Blue is a resazurin reagent that responds to reducing activity.

Assay [3] concerns Enterococcus faecium. Put plainly: Antibacterial activity against vancomycin-resistant Enterococcus faecium ATCC 700221 assessed as inhibition of bacterial growth by Mueller-Hinton broth based assay.
Assay [4] has as its system Enterococcus faecalis. Nature of the assay: Antibacterial activity against vancomycin-resistant Enterococcus faecalis ATCC 51299 assessed as inhibition of bacterial growth by Mueller-Hinton broth based assay.
Assay [5] relates to Bacillus subtilis. Nature of the assay: Antibacterial activity against Bacillus subtilis 168 assessed as reduction in bacterial growth by Mueller-Hinton broth based assay. A digest of the protocol: as §1

Converted amounts (≈) assume the structure as drawn. Where only a bound is given, the exact number is not on record here.

`CN1C(=O)[C@@H]2NC(=O)[C@@H]3NC(=O)[C@@H](c4ccc(O)cc4)NC(=O)[C@H](NC(=O)C(Nc4cc(O)cc(O)c4)c4ccc(O)cc4)Cc4c[nH]c5cc(ccc45)-c4cc3cc(c4O)Oc3ccc(cc3)C[C@H]1C(=O)N[C@@H](C(=O)O)c1ccc(O)c(c1)Oc1ccc2cc1` (stereo not given in full): the minimum inhibitory concentration (MIC) in assay [1] is 4 µg/mL (≈ 3.25 µM); in assay [2] it was over 128 µg/mL; in assay [3], 16 µg/mL (≈ 13 µM); in assay [4], 4 µg/mL (≈ 3.25 µM); in assay [5] it was 1 µg/mL (≈ 0.814 µM).
Turning to `CN1C(=O)[C@@H]2NC(=O)[C@@H]3NC(=O)[C@@H](c4ccc(O)cc4)NC(=O)[C@H](NC(=O)C(NCCO)c4ccc(O)cc4)Cc4c[nH]c5cc(ccc45)-c4cc3cc(c4O)Oc3ccc(cc3)C[C@H]1C(=O)N[C@@H](C(=O)OCCO)c1ccc(O)c(c1)Oc1ccc2cc1` (stereo not given in full), the minimum inhibitory concentration (MIC) in assay [1] was 32 µg/mL (≈ 26.5 µM); in assay [2] it was 16 µg/mL (≈ 13.2 µM).
With `CCCCCCCCCCCNC(C(=O)N[C@@H]1Cc2c[nH]c3cc(ccc23)-c2cc3cc(c2O)Oc2ccc(cc2)C[C@H]2C(=O)N[C@@H](C(=O)O)c4ccc(O)c(c4)Oc4ccc(cc4)[C@@H](NC(=O)[C@@H]3NC(=O)[C@@H](c3ccc(O)cc3)NC1=O)C(=O)N2C)c1ccc(O)cc1` (stereo not given in full), the minimal inhibitory concentration (MIC) in assay [1] was found to be 16 µg/mL (≈ 12.5 µM); in assay [4], 4 µg/mL (≈ 3.14 µM).
`CN(C)CCCNCCCNC(=O)[C@@H]1NC(=O)[C@@H]2Cc3ccc(cc3)Oc3cc4cc(c3O)-c3ccc5c(c[nH]c5c3)C[C@@H](NC(=O)Cc3ccc(O)cc3)C(=O)N[C@H](c3ccc(O)cc3)C(=O)N[C@H]4C(=O)N[C@@H](C(=O)N2C)c2ccc(cc2)Oc2cc1ccc2O`: the MIC is over 128 µg/mL in assay [1]; 1 µg/mL (≈ 0.802 µM) in assay [2]; 2 µg/mL (≈ 1.6 µM) in assay [3]; 16 µg/mL (≈ 12.8 µM) in assay [4]; 8 µg/mL (≈ 6.41 µM) in assay [5].
With `CN1C(=O)[C@@H]2NC(=O)[C@@H]3NC(=O)[C@@H](c4ccc(O)cc4)NC(=O)[C@H](NC(=O)C(NC(=O)OC(C)(C)C)c4ccc(O)cc4)Cc4c[nH]c5cc(ccc45)-c4cc3cc(c4O)Oc3ccc(cc3)C[C@H]1C(=O)N[C@@H](C(=O)O)c1ccc(O)c(c1)Oc1ccc2cc1` (stereo not given in full), in assay [3], the MIC is 16 µg/mL (≈ 13.1 µM).
Take `CN1C(=O)[C@@H]2NC(=O)[C@@H]3NC(=O)[C@@H](c4ccc(O)cc4)NC(=O)[C@H](NC(=O)C(Nc4cc(F)cc(F)c4F)c4ccc(O)cc4)Cc4c[nH]c5cc(ccc45)-c4cc3cc(c4O)Oc3ccc(cc3)C[C@H]1C(=O)N[C@@H](C(=O)O)c1ccc(O)c(c1)Oc1ccc2cc1` (stereo not given in full): the MIC is 8 µg/mL (≈ 6.39 µM) in assay [1]; over 128 µg/mL in assay [2]; 4 µg/mL (≈ 3.2 µM) in assay [3]; 8 µg/mL (≈ 6.39 µM) in assay [4]; 4 µg/mL (≈ 3.2 µM) in assay [5].
With `CN1C(=O)[C@@H]2NC(=O)[C@@H]3NC(=O)[C@@H](c4ccc(O)cc4)NC(=O)[C@H](NC(=O)C(Nc4ccc(F)cc4)c4ccc(O)cc4)Cc4c[nH]c5cc(ccc45)-c4cc3cc(c4O)Oc3ccc(cc3)C[C@H]1C(=O)N[C@@H](C(=O)O)c1ccc(O)c(c1)Oc1ccc2cc1` (stereo not given in full), the MIC was 8 µg/mL (≈ 6.58 µM) in assay [1]; over 128 µg/mL in assay [2]; 8 µg/mL (≈ 6.58 µM) in assay [3]; 8 µg/mL (≈ 6.58 µM) in assay [4]; 2 µg/mL (≈ 1.65 µM) in assay [5].
For the compound `CN1C(=O)[C@@H]2NC(=O)[C@@H]3NC(=O)[C@@H](c4ccc(O)cc4)NC(=O)[C@H](NC(=O)C(Nc4cccc(F)c4F)c4ccc(O)cc4)Cc4c[nH]c5cc(ccc45)-c4cc3cc(c4O)Oc3ccc(cc3)C[C@H]1C(=O)N[C@@H](C(=O)O)c1ccc(O)c(c1)Oc1ccc2cc1` (stereo not given in full), the minimal inhibitory concentration (MIC) was 16 µg/mL (≈ 13 µM) in assay [1]; over 128 µg/mL in assay [2]; 16 µg/mL (≈ 13 µM) in assay [3]; 16 µg/mL (≈ 13 µM) in assay [4]; 8 µg/mL (≈ 6.49 µM) in assay [5].
Consider `CN1C(=O)[C@@H]2NC(=O)[C@@H]3NC(=O)[C@@H](c4ccc(O)cc4)NC(=O)[C@H](NC(=O)C(Nc4cccc(O)c4O)c4ccc(O)cc4)Cc4c[nH]c5cc(ccc45)-c4cc3cc(c4O)Oc3ccc(cc3)C[C@H]1C(=O)N[C@@H](C(=O)O)c1ccc(O)c(c1)Oc1ccc2cc1` (stereo not given in full), for which the MIC in assay [1] was 16 µg/mL (≈ 13 µM); in assay [2] it was over 128 µg/mL; in assay [3], 16 µg/mL (≈ 13 µM); in assay [4], 8 µg/mL (≈ 6.51 µM); in assay [5], 4 µg/mL (≈ 3.25 µM).
`CN1C(=O)[C@@H]2NC(=O)[C@@H]3NC(=O)[C@@H](c4ccc(O)cc4)NC(=O)[C@H](NC(=O)C(Nc4ccccn4)c4ccc(O)cc4)Cc4c[nH]c5cc(ccc45)-c4cc3cc(c4O)Oc3ccc(cc3)C[C@H]1C(=O)N[C@@H](C(=O)O)c1ccc(O)c(c1)Oc1ccc2cc1` (stereo not given in full): the MIC in assay [3] worked out at 16 µg/mL (≈ 13.4 µM); in assay [4] it was 16 µg/mL (≈ 13.4 µM); in assay [5] it was 4 µg/mL (≈ 3.34 µM).
On to `CN[C@H](CC(C)C)C(=O)N[C@H]1C(=O)N[C@@H](CC(N)=O)C(=O)N[C@H]2C(=O)N[C@H]3C(=O)N[C@H](C(=O)N[C@H](C(=O)O)c4cc(O)cc(O)c4-c4cc3ccc4O)[C@H](O)c3ccc(c(Cl)c3)Oc3cc2cc(c3O[C@@H]2O[C@H](CO)[C@@H](O)[C@H](O)[C@H]2O[C@H]2C[C@](C)(N)[C@H](O)[C@H](C)O2)Oc2ccc(cc2Cl)[C@H]1O` [VANCOMYCIN], for which the MIC in assay [2] is 4 µg/mL (≈ 2.76 µM); in assay [3] it was over 128 µg/mL; in assay [4], 32 µg/mL (≈ 22.1 µM); in assay [5], 0.5 µg/mL (≈ 0.345 µM).
Take `CCCCNC(C(=O)N[C@@H]1Cc2c[nH]c3cc(ccc23)-c2cc3cc(c2O)Oc2ccc(cc2)C[C@H]2C(=O)N[C@@H](C(=O)O)c4ccc(O)c(c4)Oc4ccc(cc4)[C@@H](NC(=O)[C@@H]3NC(=O)[C@@H](c3ccc(O)cc3)NC1=O)C(=O)N2C)c1ccc(O)cc1` (stereo not given in full): the MIC in assay [1] amounted to 16 µg/mL (≈ 13.6 µM).
For the compound `CN1C(=O)[C@@H]2NC(=O)[C@@H]3NC(=O)[C@@H](c4ccc(O)cc4)NC(=O)[C@H](NC(=O)C(NCCCCCCB(O)O)c4ccc(O)cc4)Cc4c[nH]c5cc(ccc45)-c4cc3cc(c4O)Oc3ccc(cc3)C[C@H]1C(=O)N[C@@H](C(=O)OCCCCCCB(O)O)c1ccc(O)c(c1)Oc1ccc2cc1` (stereo not given in full), in assay [4], the MIC was 64 µg/mL (≈ 46.5 µM).
Take `CN1C(=O)[C@@H]2NC(=O)[C@@H]3NC(=O)[C@@H](c4ccc(O)cc4)NC(=O)[C@H](NC(=O)C(Nc4cccc(C(F)(F)F)c4)c4ccc(O)cc4)Cc4c[nH]c5cc(ccc45)-c4cc3cc(c4O)Oc3ccc(cc3)C[C@H]1C(=O)N[C@@H](C(=O)O)c1ccc(O)c(c1)Oc1ccc2cc1` (stereo not given in full): the MIC in assay [1] is 8 µg/mL (≈ 6.32 µM); in assay [2] it was over 128 µg/mL; in assay [3] it was 16 µg/mL (≈ 12.6 µM); in assay [4], 8 µg/mL (≈ 6.32 µM); in assay [5], 4 µg/mL (≈ 3.16 µM).
For the compound `CN1C(=O)[C@@H]2NC(=O)[C@@H]3NC(=O)[C@@H](c4ccc(O)cc4)NC(=O)[C@H](NC(=O)C(Nc4cccc(O)c4)c4ccc(O)cc4)Cc4c[nH]c5cc(ccc45)-c4cc3cc(c4O)Oc3ccc(cc3)C[C@H]1C(=O)N[C@@H](C(=O)O)c1ccc(O)c(c1)Oc1ccc2cc1` (stereo not given in full), the MIC is 4 µg/mL (≈ 3.3 µM) in assay [1]; over 128 µg/mL in assay [2]; 4 µg/mL (≈ 3.3 µM) in assay [3]; 4 µg/mL (≈ 3.3 µM) in assay [4]; 0.5 µg/mL (≈ 0.412 µM) in assay [5].
Regarding `CN(C)CCCNC(=O)[C@@H]1NC(=O)[C@@H]2Cc3ccc(cc3)Oc3cc4cc(c3O)-c3ccc5c(c[nH]c5c3)C[C@@H](NC(=O)C(N)c3ccc(O)cc3)C(=O)N[C@H](c3ccc(O)cc3)C(=O)N[C@H]4C(=O)N[C@@H](C(=O)N2C)c2ccc(cc2)Oc2cc1ccc2O` (stereo not given in full), in assay [3], the minimum inhibitory concentration (MIC) came to 2 µg/mL (≈ 1.66 µM).
Take `CN1C(=O)[C@@H]2NC(=O)[C@@H]3NC(=O)[C@@H](c4ccc(O)cc4)NC(=O)[C@H](NC(=O)C(Nc4ccc(B(O)O)cc4)c4ccc(O)cc4)Cc4c[nH]c5cc(ccc45)-c4cc3cc(c4O)Oc3ccc(cc3)C[C@H]1C(=O)N[C@@H](C(=O)O)c1ccc(O)c(c1)Oc1ccc2cc1` (stereo not given in full): the minimum inhibitory concentration (MIC) was 8 µg/mL (≈ 6.45 µM) in assay [1]; over 128 µg/mL in assay [2]; 8 µg/mL (≈ 6.45 µM) in assay [3]; 8 µg/mL (≈ 6.45 µM) in assay [4]; 1 µg/mL (≈ 0.806 µM) in assay [5].
Consider `CCCCCCCCNC(C(=O)N[C@@H]1Cc2c[nH]c3cc(ccc23)-c2cc3cc(c2O)Oc2ccc(cc2)C[C@H]2C(=O)N[C@@H](C(=O)O)c4ccc(O)c(c4)Oc4ccc(cc4)[C@@H](NC(=O)[C@@H]3NC(=O)[C@@H](c3ccc(O)cc3)NC1=O)C(=O)N2C)c1ccc(O)cc1` (stereo not given in full), for which the MIC in assay [4] amounted to 8 µg/mL (≈ 6.49 µM).
With `CN1C(=O)[C@@H]2NC(=O)[C@@H]3NC(=O)[C@@H](c4ccc(O)cc4)NC(=O)[C@H](NC(=O)Cc4ccc(O)cc4)Cc4c[nH]c5cc(ccc45)-c4cc3cc(c4O)Oc3ccc(cc3)C[C@H]1C(=O)N[C@@H](C(=O)NCCC[N+]1(C)CCCC1)c1ccc(O)c(c1)Oc1ccc2cc1`, the values for the MIC in assay [1], in assay [2] and in assay [3] were over 128 µg/mL, 1 µg/mL and 8 µg/mL, respectively.
Turning to `CN1C(=O)[C@@H]2NC(=O)[C@@H]3NC(=O)[C@@H](c4ccc(O)cc4)NC(=O)[C@H](NC(=O)C(NCCS(=O)(=O)O)c4ccc(O)cc4)Cc4c[nH]c5cc(ccc45)-c4cc3cc(c4O)Oc3ccc(cc3)C[C@H]1C(=O)N[C@@H](C(=O)OCCS(=O)(=O)O)c1ccc(O)c(c1)Oc1ccc2cc1` (stereo not given in full), the MIC in assay [1], in assay [3] and in assay [4] was over 128 µg/mL throughout.
As to `CNCCNC(=O)[C@@H]1NC(=O)[C@@H]2Cc3ccc(cc3)Oc3cc4cc(c3O)-c3ccc5c(c[nH]c5c3)C[C@@H](NC(=O)C(N)c3ccc(O)cc3)C(=O)N[C@H](c3ccc(O)cc3)C(=O)N[C@H]4C(=O)N[C@@H](C(=O)N2C)c2ccc(cc2)Oc2cc1ccc2O` (stereo not given in full), the MIC in assay [2] is 0.5 µg/mL (≈ 0.425 µM); in assay [3], 1 µg/mL (≈ 0.849 µM); in assay [4], 4 µg/mL (≈ 3.4 µM).
